# UPR CHOP act: apoptotic UPR (CHOP) activation; CHO-CHOP luciferase reporter, luminescence; percent of tunicamycin response over DMSO baseline; activation, % at 10 µM; 330,000 compounds, 0.34% hits;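 active = at 10 µM dose, activation of 40% or more, normalized to positive control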;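 also: 100% = tunicamycin at 10 µg/mL and 0% = DMSO alone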
#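 Assay system: CHO cells with stable CHOP pathway luciferase reporter; Buffer or medium: F12 plus 10% serum; Times: 16-18 h cell attachment, then 6 h compound exposure, 37 °C; Signal: luciferase luminescence; Read-out basis: percent activation relative to tunicamycin control; Control set: tunicamycin high control, DMSO low control.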
# Beta2AR agonist: human beta-2 adrenergic receptor agonism by FAP; P07550; Am2.2-beta2AR cells, FAP receptor internalization, flow cytometry; response, % (concentration not given with the values); 340,000 compounds, 0.43% hits;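 active = response above a set limit, near 3 SD of response in nonfluorescent compounds, cut at about 42% in these data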
# Target sequence (P07550 whole entry, looked up): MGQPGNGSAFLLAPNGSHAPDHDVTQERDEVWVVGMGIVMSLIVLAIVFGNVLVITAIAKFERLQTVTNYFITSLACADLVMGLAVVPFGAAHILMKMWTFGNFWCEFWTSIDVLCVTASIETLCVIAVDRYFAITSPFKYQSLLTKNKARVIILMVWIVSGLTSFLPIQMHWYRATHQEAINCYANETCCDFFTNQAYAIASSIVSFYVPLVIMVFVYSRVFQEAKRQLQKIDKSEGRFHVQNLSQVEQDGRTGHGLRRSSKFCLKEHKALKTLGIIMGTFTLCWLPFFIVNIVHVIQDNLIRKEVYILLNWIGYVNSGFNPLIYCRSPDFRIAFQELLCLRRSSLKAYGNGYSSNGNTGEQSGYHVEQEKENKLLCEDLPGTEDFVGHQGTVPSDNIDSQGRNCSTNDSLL
# XBP1 UPR activ: activators of adaptive arm of unfolded protein response (XBP1); CHO-XBP1 luciferase reporter, IRE1-XBP1 UPR activation, luminescence; percent of tunicamycin response, DMSO as zero; activation, % at 20 µM; 330,000 compounds, 0.33% hits; AID 463104;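 active = versus positive control, 20 µM dose yields 30% or more activation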;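 also: 100% = tunicamycin at 10 µg/mL and 0% = DMSO only wells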
#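 Test system: CHO-XBP1 luciferase reporter cells | Buffer or medium: Serum-containing F12 medium, 10% FBS | Schedule: 6 h compound exposure at 37 °C, 5% CO2 | Detection: Steady-Glo luciferase glow luminescence, 10 min after reagent addition | Read-out basis: Activation, % of tunicamycin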
# VLA-4 inh: inhibition in a human VLA-4 binding assay. VLA-4 expressing cells, ligand binding flow cytometry. inhibition, % (about 7 µM as worked out from the volumes in the protocol). 330,000 compounds, 0.2% hits. AID 2557; in the data active = inhibition above about 50%
# CHOP inh: inhibitors of CHOP induction in ER stress response. CHO-K1 CHOP-promoter luciferase, tunicamycin-induced, 15-18 h. inhibition, % at 10 µM. 220,000 compounds, 3.8% hits;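 active = compounds that reduced the stress-induced luciferase reporter signal by more than about 70% of percent inhibition, limit read from the data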;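 also: 0% = tunicamycin plus vehicle and 100% = wells without tunicamycin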
# UPR XBP1 confirm: confirmation of adaptive unfolded protein response (XBP1) activators; shares compounds with XBP1 UPR activ; CHO-XBP1 IRE1-XBP1 luciferase reporter, luminescence; activation, % at 20 µM; 1,000 compounds, 63% hits;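 active = reporter signal at least 30% of the positive control's activation in two or more of four replicate wells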;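 also: plate controls were DMSO negative control for no effect and tunicamycin 10 µg/mL positive control for full effect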
# The depositor's hits bear a star; . = no result shown. Many of the other results were omitted from the sample, so hits are more common in it than they were.
SMILES,UPR CHOP act,Beta2AR agonist,XBP1 UPR activ,VLA-4 inh,CHOP inh,UPR XBP1 confirm
CC1CC(C)CN(CCCNC(=O)c2ccc3nc(N4CCOCC4)sc3c2)C1 (stereo not drawn),0.1,-1.2,0.8,5.3,.,.
Cc1cc(C)c(C#N)c(SCC(=O)N2CCCCC2)n1,1.2,2.8,33.8*,-1.1,-17.4,0.1
COc1cc(/C=N/NS(=O)(=O)c2ccc3ccccc3c2)ccc1OCc1ccc(C(=O)O)cc1,-3.9,-2.5,-3.4,6.9,15.5,.
Cc1cccc(OCC(=O)Nc2ccc3c(c2)nc(CCN2CCC(C)CC2)n3C)c1,0.2,2.0,-1.6,7.3,.,.
CC(C)OC(=O)c1cc(C(=O)c2cc(Br)ccc2O)coc1=N,2.0,5.5,-0.6,-11.1,18.7,.
O=C1C2C3C=CC(CC3)C2C(=O)N1c1ccccc1F (stereo not drawn),-3.3,-14.2,-2.4,15.6,.,.
Cc1ccc(OCc2nnc(SCC(=O)Nc3nccs3)n2-c2ccccc2)cc1C,9.0,3.9,35.4*,29.2,75.2*,14.6
Cc1nc2sc(C(=O)Nc3ccccc3)c(N)c2c(C)c1[N+](=O)[O-],39.4,-3.0,90.5*,12.1,24.3,18.8
COc1ccc(-c2c(C(C)=O)c(C)nc3sc4c(c23)NC(c2ccccc2)NC4=O)cc1 (stereo not drawn),2.2,8.0,60.5*,-8.7,7.0,11.9
CCCCCCCCCCOC(=O)Cn1c(COc2ccc(Cl)cc2)[n+](C)c2ccccc21,-1.0,5.4,35.7*,6.2,.,36.2*
CCc1cccc2c1NC(=O)C21N2CCCC2C(C(=O)c2ccc3ccccc3c2)C12C(=O)Nc1ccccc12 (stereo not drawn),17.5,14.0,4.0,4.1,-27.2,.
CCc1ccc(-c2cc(C(F)(F)F)n3nc(C(=O)Nc4cnn(Cc5ccc(C)cc5)c4)cc3n2)s1,26.8,19.1,74.8*,0.5,3.8,288.5*
S=c1[nH]nc(C2CCCCC2)n1/N=C/c1ccccc1,-0.6,1.0,1.5,4.0,.,.
COc1cccc(C2Nc3ccc4ccccc4c3C3=C2C(=O)CCC3)c1O (stereo not drawn),1.7,13.6,57.0*,-6.8,.,7.5
COc1cc(/C=N/NC(=O)NC23CC4CC(CC(C4)C2)C3)ccc1O,-0.2,16.9,44.4*,1.9,.,24.1
CCOC(=O)C1(Cc2cccc(OC)c2)CCCN(Cc2cc(OC)c(O)c(OC)c2)C1 (stereo not drawn),-1.9,27.6,-4.5,20.1,.,.
CC(C)OP(=O)(OC(C)C)C(Nc1ccccc1)c1ccc2c(c1)OCO2 (stereo not drawn),1.3,9.9,-2.4,-9.2,-6.5,.
CC(=O)Nc1cccc(NC(=O)CSc2nnc3ccc(-c4cccnc4)nn23)c1,-0.2,-4.2,0.9,-4.6,.,.
O=C(c1cc(C2CC2)on1)N1CCN(C(c2ccccc2)c2ccccc2)CC1,2.1,9.4,-2.8,-17.4,54.7,.
Cc1ccc(-n2c(COc3c(C)cccc3C)nnc2SCC(=O)Nc2nccs2)cc1,0.4,9.2,-1.6,9.3,33.4,.
COc1cc(CN2CCCCC2)ccc1OCc1ccccc1,3.5,-0.1,36.6*,16.7,.,1.3
Cc1c(O)ccc(/C=N/Nc2nc(-c3cccnc3)nc3ccccc23)c1O,8.5,22.5,36.1*,15.7,24.0,28.3
CCN1C(=O)/C(=C2/Sc3ccc(OC)cc3N2C)SC1=Nc1cccc(O)c1,17.6,14.7,69.6*,-10.5,35.0,18.3
COc1ccc(NC(=O)CSc2nc3n[nH]c(C)c3c(=N)n2-c2ccc(Cl)c(C)c2)cc1OC,8.0,6.8,34.4*,-7.8,.,17.1
CCCc1cc(=O)[nH]c(N2CCN(Cc3ccc4c(c3)OCO4)CC2)n1,.,-6.7,.,1.4,.,.
SMILES,UPR CHOP act,Beta2AR agonist,XBP1 UPR activ,VLA-4 inh,CHOP inh,UPR XBP1 confirm
CC(OC(=O)CCCN=C1NS(=O)(=O)c2ccccc21)C(=O)Nc1ccccc1F (stereo not drawn),9.3,2.0,-0.9,-0.4,.,.
CCC[C@@H](CNC)NC[C@H](Cc1ccccc1)NCCCCc1ccccc1,9.7,35.3,45.5*,41.9,.,25.2
CCn1cc(S(=O)(=O)NCc2ccc(OC)cc2)cn1,3.1,7.0,-8.2,10.7,.,.
Cc1ccc(Cn2cnc3sc4c(c3c2=O)CCC4)c(C)c1,2.3,-8.2,31.0*,10.3,76.9*,6.0
COC(=O)c1sccc1NC(=O)c1cc(-c2cccc(C)c2)nc2ccccc12,-1.2,6.7,63.7*,-5.0,27.8,79.5*
COc1ccc(Br)cc1/C=N/NC(=O)c1ccc(COc2ccc3c(c2)CCC3)o1,5.0,-5.2,-1.9,21.9,44.7,.
Cc1cc(C)cc(-n2nnnc2SCC(=O)Nc2nc(-c3ccc(Cl)cc3)cs2)c1,0.3,2.8,34.2*,-9.2,76.2*,15.5
COc1cc2c(cc1OC)C(c1ccc(-c3ccc(Cl)cc3Cl)o1)=NCC2,-0.9,16.5,2.5,-4.3,64.2,.
Cc1cc(NC(=O)c2cc(-c3ccncc3)nc3ccccc23)ccc1Br,2.4,17.8,65.9*,12.9,.,44.0*
CCCc1nnc(NC(=O)CCN2C(=O)c3ccccc3C2=O)s1,-2.0,-4.1,-0.8,-0.1,27.0,.
CN(C)S(=O)(=O)c1ccc(N2CCCC2)c(C(=O)Nc2nccs2)c1,5.5,-6.1,59.7*,4.6,.,68.5*
CCCCOc1ccccc1NC(=O)Cn1c(-c2nonc2N)nc2ccccc21,9.8,11.0,101.2*,39.5,.,81.6*
Cc1cc(/C=N/n2c(COc3ccccc3)nc3ccccc3c2=O)c(O)c([N+](=O)[O-])c1,-1.2,-6.8,-0.6,0.8,34.0,.
COc1ccc2cc3c(N)nn(C(=O)C4CCC(C(C)(C)C)CC4)c3nc2c1 (stereo not drawn),-2.9,-15.3,111.4*,39.7,67.0,36.9*
Cc1cccc(C(=O)Nc2cccc(C(=O)N/N=C/c3ccncc3)c2)c1,1.4,1.7,-0.3,-11.9,32.6,.
Cc1cccc(-c2nc(CS(=O)CC(=O)NC3CCCCC3)c(C)o2)c1 (stereo not drawn),2.2,-6.7,-3.9,2.9,.,.
CC(C)Oc1ccc(CNC(=O)c2ccc3nc(N4CCOCC4)sc3c2)cc1,-1.3,-4.6,-1.5,4.3,.,.
CCOc1cc(/C=N/NC(=O)Cn2nc([N+](=O)[O-])cc2C)cc(Br)c1OCc1ccccc1C,16.9,3.7,57.0*,17.4,59.9,79.6*
COc1cc(OC)cc(C(=O)Nc2ccc3nc4n(c(=O)c3c2)CCCCC4)c1,6.4,6.6,32.4*,1.8,.,36.0*
CCCCCCOc1ccc(/C=c2\s/c(=C(/C#N)C(=O)NCc3ccco3)n(-c3ccccc3)c2=O)cc1,6.1,-1.5,44.6*,7.8,11.2,25.6

# Screening results from PubChem BioAssay.
